Hits are enriched below; roughly 2.6% of the tested compounds scored in any of these assays.
Granule exo inh – blocks lytic granule exocytosis. TALL-104 LAMP-1 surface exposure, flow cytometry; cells stimulated with thapsigargin and PMA. inhibition, % at 10 µM. 0.66% of 360,000 active;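 active means inhibition above about 55%, limit read from the data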
iPSC survival up – enhancers of human iPSC single-cell survival. AID 602274. hiPSC single-cell survival, ATPlite luminescence; 100% = ROCK inhibitor wells, 0% = DMSO. 0.044% of 360,000 active. survival enhancement, % at 20 µM; in the data active means survival enhancement above about 18%;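 further: cells exposed to compounds for 16 hours before the ATP read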
ABCB6 inh 2 – human ABCB6 transporter inhibition | Q9NP58 | K562-ABCB6 porphyrin accumulation, flow cytometry, 1 h; stronger effect = lower value | fluorescence ratio to DMSO, % at 10 µM | 0.19% of 360,000 active;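 active means fluorescence ratio to DMSO below 75%, the collection mean minus 3 SD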;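 further: signal is porphyrin accumulated inside mitochondria; 100% equals median channel fluorescence of DMSO control wells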
MC4R antagonist – antagonists of human melanocortin 4 receptor (MC4R) | AID 540295 | inhibition, % at 6.5 µM | P32245 | 0.48% of 360,000 active | MC4R-expressing cells, MTII-stimulated cAMP, LANCE TR-FRET;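 active means inhibition above its plate's cutoff, the mean of tested wells on that plate plus 3 SD, cut at about 29% in these data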;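 further: 0% = Melanotan II alone and 100% = Melanotan II plus saturating MCL0020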
Target sequence (P32245 whole entry, looked up): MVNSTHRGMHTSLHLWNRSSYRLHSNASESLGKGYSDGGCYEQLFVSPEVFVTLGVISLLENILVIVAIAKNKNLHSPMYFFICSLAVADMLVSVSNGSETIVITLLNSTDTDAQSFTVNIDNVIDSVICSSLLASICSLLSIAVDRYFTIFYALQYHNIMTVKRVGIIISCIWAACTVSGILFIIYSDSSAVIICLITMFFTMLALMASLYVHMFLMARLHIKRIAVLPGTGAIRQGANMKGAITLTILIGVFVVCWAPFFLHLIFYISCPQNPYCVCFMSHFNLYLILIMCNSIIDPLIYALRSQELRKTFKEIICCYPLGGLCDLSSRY
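material = U2OS cells stably expressing human melanocortin 4 receptor (MC4R) | also added = Melanotan II challenge | dosing = single nominal compound dose of 6.5 µM | detection = TR-FRET with Eu-cAMP and labeled anti-cAMP, 671 nm | replication = singlicate | timing = compound 30 min, challenge 1 h, detection 1 h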
TbMetRS inhib – Trypanosoma brucei MetRS inhibition; purified T. brucei MetRS, ATP depletion, Kinase-Glo luminescence; inhibition, % at 11.9 µM; 0.4% of 360,000 active;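 active means inhibition above a per-plate cutoff of the control wells' mean inhibition plus 3 SD, cut at about 5.5% in these data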;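 further: 0% = DMSO wells median and 100% = median of wells with control inhibitor compound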
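Assay system: T. brucei methionyl-tRNA synthetase, purified | Medium: HEPES buffer with MgCl2, KCl, DTT, spermine, BSA, pyrophosphatase | Compound: 11.9 µM single point | Incubation: 15 min enzyme-compound preincubation, 2 h reaction, 10 min detection, 25 °C | Measured by: Kinase-Glo luciferase luminescence reporting remaining unconsumed ATP | Measure: % inhibition normalized to control-well medians | Replication: Singlicate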
MC4R barr agon – human MC4R agonism via beta-arrestin; P32245; U2OS MC4R beta-arrestin complementation, luminescence; percent of melanotan II response, DMSO zero; activation, % at 8.9 µM; 0.98% of 360,000 active; AID 540308;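 active means activation above a per-plate cutoff, the mean activation of sample wells on that plate plus 3 SD, cut at about 8% in these data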
MC4R barr conf – human MC4R beta-arrestin agonism confirmation | 31% of 2,400 active | shares compounds with MC4R barr agon | U2OS MC4R beta-arrestin recruitment, luminescence; scaled DMSO 0%, Melanotan II 100% | activation, % at 8.9 µM | AID 602192;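 active means mean activation across replicates above the hit cutoff set in the earlier primary screen, cut at about 8% in these data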
MOR DOR agonist – activates mu-delta opioid heterodimer, MC4R agonist counter-screen. AID 602194. U2OS PathHunter beta-arrestin, beta-gal luminescence; percent of deltorphin B response, DMSO zero. 5.8% of 2,400 active. activation, % at 9.2 µM. shares compounds with MC4R barr agon;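 active means mean activation across replicates exceeds the hit threshold derived in the earlier primary screen, cut at about 18% in these data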;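 further: 100% = deltorphin B at 0.9 µM final and 0% = DMSO alone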
Starred values were filed as active, the others as inactive; / = no result given.

SMILES	Granule exo inh	iPSC survival up	ABCB6 inh 2	MC4R antagonist	TbMetRS inhib	MC4R barr agon	MC4R barr conf	MOR DOR agonist
COc1ccc(C(=O)CN(Cc2ccccc2)C2=NCCS2)cc1	-5.2	1.0	95.0	3.7	3.3	-1.5	/	/
Clc1ccc(-c2nnc(-c3cccc4ccccc34)o2)cc1	-11.2	-1.4	97.0	-0.3	-0.2	11.1*	3.2	2.1
CCN1CCN(c2ccc(S(=O)(=O)N3CCCCC3)cc2NC(=O)CC(C)c2ccccc2)CC1 (stereo unspecified)	0.6	-0.4	93.0	3.8	-0.4	-0.3	/	/
Nc1ccc(Cn2ccc3c4c(N)nc(N)nc4ccc32)cc1	0.2	-3.9	90.0	-15.3	-0.2	-1.1	/	/
CCOc1ccc(CC2S/C(=N/N=C/c3ccco3)NC2=O)cc1 (stereo unspecified)	-4.2	2.5	105.0	9.8	-0.1	13.6*	4.7	4.8
CCOc1cc(N2CCOCC2)c(OCC)cc1NC(=O)c1ccc(-n2ccnc2)c([N+](=O)[O-])c1	8.2	1.7	97.0	3.9	2.1	-1.7	/	/
O=C(Nc1ccc(F)cc1F)c1c(C(F)(F)F)ccnc1Oc1cccc(C(F)(F)F)c1	7.7	0.9	106.0	-1.6	-0.3	19.9*	0.7	3.5
CC(C)(C)C(=O)NC(=S)Nc1sc2c(c1C#N)CCCCC2	7.7	1.6	101.0	-5.0	-0.8	16.9*	-2.8	2.1
Clc1ccc(-c2nc3nc4ccccc4nc3n2Cc2ccco2)cc1	1.5	-3.1	83.0	-0.6	0.3	20.1*	-2.1	3.6
C/C(=N/NC(=O)c1cccs1)c1ccc(NC(=O)COc2ccc(Cl)cc2)cc1	2.0	-0.8	92.0	0.8	0.0	12.2*	12.9*	7.5
CCc1cc2cccc(C)c2nc1SCC(=O)c1ccc(NC(C)=O)cc1	-3.3	-2.0	95.0	-6.0	-0.4	10.3*	2.4	2.9
N#C/C(=C/c1ccc(Sc2nc3ccccc3[nH]2)o1)c1cccc(F)c1	13.3	-2.4	104.0	0.6	1.7	-2.8	/	/
COc1cc(C(=O)NCc2nnc(SCC(=O)Nc3ccc4c(c3)OCO4)o2)cc(OC)c1OC	-1.1	-1.6	100.0	-5.5	-0.3	-2.5	/	/
Cc1cc(C)cc(-n2c(C)cc(/C=C3\C(=N)N4N=C(CC(C)C)SC4=NC3=O)c2C)c1	2.8	-0.7	96.0	4.0	-0.3	-0.5	/	/
Cc1cc2c(cc1S(=O)(=O)CCC(=O)Nc1cccc(C(F)(F)F)c1)OCC(=O)N2	-1.8	-0.6	99.0	-0.2	-0.4	-2.8	/	/
Cc1cc(C)cc(NC(=S)N2CCN(c3ncc(C(F)(F)F)cc3Cl)CC2)c1	3.6	-0.2	106.0	2.7	-1.0	17.5*	4.0	3.1
Cc1c(NC(=O)COC(=O)/C=C/c2ccccc2Br)c(=O)n(-c2ccccc2)n1C	-2.5	0.2	93.0	8.9	-0.3	-1.1	/	/
CCN(CC)S(=O)(=O)c1ccc(Cl)c(NC(=O)COC(=O)c2nc3nc(C)cc(C)n3n2)c1	-12.7	1.4	98.0	8.3	-0.2	0.4	/	/
COc1ccc(-c2cc3ccccc3oc2=O)cc1NC(=O)c1ccc(Br)o1	0.4	6.1	99.0	3.5	0.2	13.1*	3.0	2.9
CC1CCC(C(C)C)C(OC(=O)Cn2c(-c3ccc(Cl)cc3)[n+](C)c3ccccc32)C1 (stereo unspecified)	15.0	-0.6	92.0	-1.2	-1.4	28.1*	7.7	8.6
CCNC(=S)N/N=C/c1c(C)nn(-c2cccc(Cl)c2)c1Cl	-10.1	-1.9	98.0	9.4	-1.4	21.3*	1.8	8.8
CCn1c(SCC(=O)Nc2ccc3c(c2)oc2ccccc23)nnc1-c1ccc(N)cc1	7.0	-0.4	93.0	9.9	-0.8	15.1*	15.9*	19.2*
C[C@@H]1CCC[C@]2(O[C@H](CCO)C[C@@H](O)[C@@H]2O)O1	-6.1	-2.4	100.0	9.8	0.2	-0.6	/	/
CN(C)S(=O)(=O)c1ccc2[nH]cc(/C=C/c3nc4ccccc4c(=O)n3-c3ccccc3)c2c1	1.7	2.4	107.0	1.3	-1.1	12.6*	9.2*	5.4
CC(C)NS(=O)(=O)c1ccc(CCC(=O)N2CCCC2)cc1	-0.1	-0.5	101.0	-3.1	-1.4	0.3	/	/
SMILES	Granule exo inh	iPSC survival up	ABCB6 inh 2	MC4R antagonist	TbMetRS inhib	MC4R barr agon	MC4R barr conf	MOR DOR agonist
NS(=O)(=O)c1ccc(CCNc2nc3c(-c4cccc(F)c4)nnn3c3ccccc23)cc1	8.3	0.9	94.0	-51.2	-0.1	14.6*	10.7*	13.4
O=C(COC(=O)c1cccnc1Nc1ccccc1F)NCc1ccc2c(c1)OCO2	-4.0	-2.0	99.0	-0.5	-0.3	10.5*	2.5	1.8
Cc1cc2c(cc1C)CSC(c1ccc3ccccc3c1O)SC2	-4.0	2.6	94.0	2.8	-0.6	2.9	/	/
O=C(CN(CCc1ccccc1)S(=O)(=O)c1ccc(Cl)cc1)N/N=C/c1ccc2c(c1)OCO2	12.4	-0.4	98.0	7.0	-0.8	24.6*	7.4	5.1
Cc1ccc(-n2nnc3c(SCC(=O)NCc4ccco4)ncnc32)cc1	-0.1	-1.2	/	4.1	-0.1	13.5*	1.1	4.7
S=C1NC[C@H](Cc2ccccc2)N1CCCCC1CCCCC1	-1.4	-1.1	95.0	-0.5	-0.2	-3.4	/	/
COc1ccc(/C=N/NC(=O)C(=O)N2CCCCCC2)cc1[N+](=O)[O-]	-5.9	1.2	100.0	-19.9	-0.2	-1.4	/	/
CC(C)CNC(=O)COc1ncnc2sccc12	-1.5	-1.1	106.0	5.3	0.4	-1.3	/	/
CSc1nc(N)nc(SCC(=O)c2ccc(C)cc2)c1C#N	0.8	1.5	91.0	-15.7	-0.6	20.7*	21.6*	4.5
Cc1cccc2cc3c(NC(=O)c4ccccn4)nn(C)c3nc12	0.2	0.6	106.0	-3.2	-1.2	12.7*	1.6	4.3
CCCNC(=O)c1noc2c1CCc1ccccc1-2	-1.6	2.1	97.0	4.6	-0.1	-1.4	/	/
CC(C)CCC1CC(CSC(=N)N)OC1=O (stereo unspecified)	-1.0	7.8	99.0	6.7	-0.8	-1.6	/	/
O=C(CSc1ncnc2c1nnn2-c1ccc(F)cc1)NCc1ccco1	5.1	4.8	92.0	5.8	0.4	1.4	/	/
Cc1cccc([C@@H]2C[C@H]3CN(Cc4cccc(Cl)c4)C(=O)[C@]34CCCN24)n1	-0.6	3.3	104.0	17.1	-0.1	-4.0	/	/

Screens deposited in PubChem BioAssay by several laboratories.
